In ChEMBL document CHEMBL1268822, “Synthesis and biological evaluation of indolyl glyoxylamides as a new class of antileishmanial agents” (Bioorg Med Chem Lett, 2010):

What was measured:
[1] = (§1) Selectivity index, ratio of CC50 for mouse J774A1 cells to IC50 for Leishmania donovani amastigotes; format: functional, J774.A1
Summary of the method: (§2)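 Ratio of CC50 in J-774 A-1 cells to IC50 against L. donovani amastigotes.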

[2] = Toxicity in mouse J774A1 cells; format: cell-based, J774.A1
[3] = test system: Leishmania donovani; experiment: Antileishmanial activity against Leishmania donovani amastigotes infected in mouse J774A1 cells assessed as inhibition of parasite growth after 72 hrs by luciferase reporter gene assay; format: functional, organism-based; conditions: J774.A1, 72 h
Summary of the method: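 J774A.1 macrophages seeded at 4 × 10⁴ cells/well in RPMI-1640 with 10% fetal calf serum, 37 °C CO₂, 24 h. Stationary-phase promastigotes then added at 4 × 10⁵/well and left to convert to intracellular amastigotes. Medium replaced with compound at 0.62–40 µM for 72 h at 37 °C. Steady Glo luciferase luminescence, growth inhibition relative to untreated controls.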

[4] = test system: J774.A1; experiment: as §1; format: functional; summary of the method: as §2

Compound | Selectivity Index [1] | CC50 [2] | IC50 [3] | Selectivity Index [4]
CCc1ccc([C@H]2c3[nH]c4ccccc4c3C[C@H](C(=O)OC)N2C(=O)C(=O)c2c[nH]c3ccccc23)cc1 | 3.84 | 30.9 µM | 8.04 µM | –
COC(=O)[C@@H]1Cc2c([nH]c3ccccc23)[C@H](c2ccc(C)cc2)N1C(=O)C(=O)c1c[nH]c2ccc(Br)cc12 | 1.95 | 10.1 µM | 5.18 µM | –
COC(=O)[C@H]1Cc2c([nH]c3ccccc23)[C@H](c2ccc(C(C)C)cc2)N1C(=O)C(=O)c1c[nH]c2ccc(Br)cc12 | 2.04 | 9.04 µM | 4.44 µM | –
CCc1ccc([C@H]2c3[nH]c4ccccc4c3C[C@H](C(=O)OC)N2C(=O)C(=O)c2c[nH]c3ccc(Br)cc23)cc1 | 1.62 | 9.48 µM | 5.86 µM | –
CCc1ccc([C@@H]2c3[nH]c4ccccc4c3C[C@H](C(=O)OC)N2C(=O)C(=O)c2c[nH]c3ccccc23)cc1 | 31.48 | 163 µM | 5.17 µM | –
COC(=O)[C@@H]1Cc2c([nH]c3ccccc23)[C@@H](c2ccc(Cl)cc2)N1C(=O)C(=O)c1c[nH]c2ccccc12 | 2.6 | 11.3 µM | 4.36 µM | –
COC(=O)[C@H]1Cc2c([nH]c3ccccc23)[C@@H](c2ccc(C(C)C)cc2)N1C(=O)C(=O)c1c[nH]c2ccc(Br)cc12 | 1.99 | 7.77 µM | 3.91 µM | –
COC(=O)[C@@H]1Cc2c([nH]c3ccccc23)[C@@H](c2ccc(C)cc2)N1C(=O)C(=O)c1c[nH]c2ccc(Br)cc12 | 1.84 | 8.83 µM | 4.79 µM | –
CCc1ccc([C@@H]2c3[nH]c4ccccc4c3C[C@H](C(=O)OC)N2C(=O)C(=O)c2c[nH]c3ccc(Br)cc23)cc1 | 2.17 | 11.6 µM | 5.36 µM | –
COC(=O)[C@@H]1Cc2c([nH]c3ccccc23)[C@H](c2ccc(C)cc2)N1C(=O)C(=O)c1c[nH]c2ccccc12 | 3.72 | 27.4 µM | 7.37 µM | –
COC(=O)[C@H]1Cc2c([nH]c3ccccc23)[C@H](c2ccc(C(C)C)cc2)N1C(=O)C(=O)c1c[nH]c2ccccc12 | 2.51 | 15.1 µM | 6.02 µM | –
COC(=O)[C@H]1Cc2c([nH]c3ccccc23)[C@@H](c2ccc(C(C)C)cc2)N1C(=O)C(=O)c1c[nH]c2ccccc12 | 4.84 | 32.6 µM | 6.74 µM | –
COC(=O)[C@@H]1Cc2c([nH]c3ccccc23)[C@@H](c2ccc(C)cc2)N1C(=O)C(=O)c1c[nH]c2ccccc12 | 5.07 | 34.4 µM | 6.79 µM | –
sodium stibogluconate | – | – | – | 5.53
COC(=O)[C@@H]1Cc2c([nH]c3ccccc23)[C@@H](c2ccccc2Br)N1C(=O)C(=O)c1c[nH]c2ccc(Br)cc12 | 1.77 | 7.25 µM | 4.09 µM | –
COC(=O)[C@@H]1Cc2c([nH]c3ccccc23)[C@@H](c2ccc(Cl)cc2)N1C(=O)C(=O)c1c[nH]c2ccc(Br)cc12 | 1.9 | 7.64 µM | 4.02 µM | –
COC(=O)[C@@H]1Cc2c([nH]c3ccccc23)[C@@H](c2ccccc2Br)N1C(=O)C(=O)c1c[nH]c2ccccc12 | 7.94 | 30.1 µM | 3.79 µM | –
